# Measurements: ChEMBL document CHEMBL1123247, “Nucleoside conjugates. 7. Synthesis and antitumor activity of 1-beta-D-arabinofuranosylcytosine conjugates of ether lipids” (J Med Chem, 1986)
# Legend:
# P388 [1] = experiment: Antitumor activity was determined against the ip implanted P388 leukemia in mice by range in survival days at 500 mg/kg (1 qd treatment schedule) dosage; Range is 35->45; settings: route intraperitoneal
# L1210 [2] = experiment: Antitumor activity against ic implanted L1210 lymphoid leukemia in mice expressed as active dose range (1-5qd treatment schedule) required to produce increase in life span by >25% was determined; Range is 40-80; format: functional, Mus musculus
# Summary of the method: (§1)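 DBA/2J mice, groups of 6 (26-32 g), got 1 × 10^5 L1210 cells ic on day 0. Dosing was ip starting 24 h later, as a sonicated solution or suspension in 0.9% NaCl with 0.5% Tween-80, over a wide dose range. Mice were followed daily until death. Median survival T/C was taken from survivors per NCI protocols, and ILS = (T/C − 1) × 100. Active range means doses giving ILS ≥25%; optimal dose means greatest ILS.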
# L1210 [3] = experiment: Antitumor activity was determined against the ic implanted L1210 lymphoid leukemia in mice by range in survival days at 300 mg/kg (1 qd treatment schedule) dosage; Range is 19-23; format: functional, Mus musculus
# L1210 [4] = experiment: Antitumor activity against ic implanted L1210 lymphoid leukemia in mice expressed as active dose range (1 qd treatment schedule) required to produce increase in life span by >25% was determined; Range is 200-400; format: functional, Mus musculus
# Summary of the method: as §1
# P388 [5] = experiment: Antitumor activity was determined against the ip implanted P388 leukemia in mice by change in […] at 500 mg/kg (1 qd treatment schedule) dosage; format: functional, Mus musculus; settings: route intraperitoneal
# Summary of the method: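 P388 leukemia, 1×10^6 cells implanted ip on day 0 into DBA/2J mice, groups of 6 (wt 23-33 g). Dosing ip started 24 h post-inoculation, vehicle 0.9% NaCl containing 0.5% Tween-80. Animals were observed daily until death or 45 days. Outputs were weight change, median survival T/C from survivors per NCI protocols, and %ILS = (T/C − 1) × 100.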
# P388 [6] = experiment: Antitumor activity was determined against the ip implanted P388 leukemia in mice by percent median survival rate (treated/control) at 60 mg/kg (1-5qd treatment schedule) dosage; >45.0/11.0; format: functional, Mus musculus; settings: route intraperitoneal
# P388 [7] = experiment: Antitumor activity was determined against the ip implanted P388 leukemia in mice by range in survival days at 60 mg/kg (1-5qd treatment schedule) dosage; Range is 35->45; format: functional, Mus musculus; settings: route intraperitoneal
# P388 [8] = experiment: Antitumor activity against ip implanted P388 leukemia in mice expressed as active dose range (1,5,9qd treatment schedule) required to produce increase in life span by >25% was determined; Range is 100-167; format: functional, Mus musculus
# Summary of the method: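 P388 leukemia: 1 × 10^6 cells were given ip on day 0 to DBA/2J mice, groups of 6 (23-33 g). Treatment was ip from 24 h after inoculation, vehicle 0.9% NaCl with 0.5% Tween-80. Mice were observed daily until death or 45 days. Median survival T/C was calculated from survivors per NCI protocols, and ILS = (T/C − 1) × 100. Active range means doses giving ILS ≥25%; optimal dose means greatest ILS.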
# L1210 [9] = experiment: Antitumor activity was determined against the ic implanted L1210 lymphoid leukemia in mice by range in survival days at 80 mg/kg (1-5qd treatment schedule) dosage; Range is 11-24; format: functional, Mus musculus
# L1210 [10] = experiment: Antitumor activity was determined against the ic implanted L1210 lymphoid leukemia in mice by percent median survival rate (treated/control) at 300 mg/kg (1 qd treatment schedule) dosage; 21.0/7.0; format: functional, Mus musculus
# P388 [11] = experiment: Antitumor activity was determined against the ip implanted P388 leukemia in mice by percent increase in life span at 500 mg/kg (1 qd treatment schedule) dosage; format: functional, Mus musculus; settings: route intraperitoneal
# Summary of the method: (§2)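 DBA/2J mice, 23-33 g, in groups of 6, were inoculated ip with 1×10^6 P388 cells on day 0. Dosing was ip from 24 h on the stated schedules, in 0.9% NaCl with 0.5% Tween-80 (sonicated solution or suspension). Survival was followed daily until death or 45 days. Median T/C was calculated from survivors per NCI protocols, with ILS = (T/C − 1) × 100.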
# L1210 [12] = experiment: Antitumor activity was determined against the ic implanted L1210 lymphoid leukemia in mice by range in survival days at 133 mg/kg (1,5,9qd treatment schedule) dosage; Range is 15-22; format: functional, Mus musculus
# L1210 [13] = experiment: Antitumor activity against ic implanted L1210 lymphoid leukemia in mice expressed as active dose range (1-5qd treatment schedule) required to produce increase in life span by >25% was determined; Range is 40-100; format: functional, Mus musculus
# Summary of the method: as §1
# L1210 [14] = experiment: Antitumor activity was determined against the ic implanted L1210 lymphoid leukemia in mice by range in survival days at 500 mg/kg (treatment of 1qd schedule) dosage; Range is 18-23
# P388 [15] = experiment: Antitumor activity was determined against the ip implanted P388 leukemia in mice by 45-day survivors in mice at 60 mg/kg (treatment of 1-5qd schedule) dosage; format: functional, Mus musculus; settings: route intraperitoneal
# Summary of the method: as §2
# P388 [16] = experiment: Antitumor activity was determined against the ip implanted P388 leukemia in mice by percent increase in life span at 300 mg/kg (treatment of 1qd schedule) dosage; settings: route intraperitoneal
# L1210 [17] = experiment: Antitumor activity was determined against the ip implanted L1210 leukemia in mice by range in survival days at 400 mg/kg (treatment of 1qd schedule) dosage; Range is 20-33; format: functional, Mus musculus; settings: route intraperitoneal
# Summary of the method: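 DBA/2J mice, 23-28 g, in groups of 6, were inoculated ip with 1×10^6 L1210 cells on day 0. Dosing was ip starting 24 h later on the stated daily schedules. Conjugates were given as sonicated solutions and reference prodrugs as suspensions in 0.9% NaCl with 0.5% Tween-80. Mice were observed daily until death or 45 days. Median survival T/C was calculated from survivors per NCI protocols.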
# L1210 [18] = experiment: Antitumor activity against ip implanted L1210 leukemia in mice expressed as active dose range (1-5qd treatment schedule) required to produce increase in life span by >25% was determined; Range is 5-350; format: functional, Mus musculus
# Summary of the method: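 DBA/2J mice, groups of 6 (23-28 g), were inoculated ip with 1 × 10^6 L1210 cells on day 0. Dosing was ip from 24 h, in 0.9% NaCl with 0.5% Tween-80 (sonicated solution or suspension). Mice were observed daily until death or day 45. Median survival T/C followed NCI protocols, and ILS = (T/C − 1) × 100. Active range means doses giving ILS ≥25%; optimal dose means greatest ILS.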
# L1210 [19] = experiment: Antitumor activity against ic implanted L1210 lymphoid leukemia in mice expressed as active dose range (1-9qd treatment schedule) required to produce increase in life span by >25% was determined; Range is 100-300; format: functional, Mus musculus
# Summary of the method: as §1
# P388 [20] = experiment: Antitumor activity was determined against the ip implanted P388 leukemia in mice by percent median survival rate (treated/control) at 200 mg/kg (treatment of 1-5qd schedule) dosage; 23.0/11.0; format: functional, Mus musculus; settings: route intraperitoneal
# L1210 [21] = experiment: Antitumor activity against the ic implanted L1210 lymphoid leukemia in mice expressed as optimal dose (1-9qd treatment schedule) required to produce greatest increase in life span was determined; format: functional, Mus musculus
# Summary of the method: as §1
compound,measurement,setting,value
CCCCCCCCCCCCCCCC(=O)OC[C@H](COP(=O)(O)OP(=O)(O)OC[C@H]1O[C@@H](n2ccc(N)nc2=O)[C@@H](O)[C@@H]1O)OC(=O)CCCCCCCCCCCCCCC,Range,P388 [1],35
same,Active dose range,L1210 [2],40 mg/kg/day
same,Range,L1210 [3],19
same,Active dose range,L1210 [4],200 mg/kg/day
same,Weight change,P388 [5],-0.07 g mouse-1
same,T/C,P388 [6],>45%
same,Range,P388 [7],35
same,Active dose range,P388 [8],100 mg/kg/day
same,Range,L1210 [9],11
same,median survival time,L1210 [10],21 days
same,ILS,P388 [11],>309
same,Range,L1210 [12],15
CCCCCCCCCCCCCCCCOCC(COP(=O)(O)OP(=O)(O)OC[C@H]1O[C@@H](n2ccc(N)nc2=O)[C@@H](O)[C@@H]1O)OC(=O)CCCCCCCCCCCCCCC (mixture of isomers),Active dose range,L1210 [13],40 mg/kg/day
same,Range,L1210 [14],18
same,Survivors,P388 [15],6
same,ILS,P388 [16],>309
same,Range,L1210 [17],20
Nc1ccn([C@@H]2O[C@H](CO)[C@@H](O)[C@@H]2O)c(=O)n1 [CYTARABINE],Active dose range,L1210 [18],5 mg/kg/day
same,Active dose range,L1210 [19],100 mg/kg/day
same,T/C,P388 [20],23%
same,Optimal dose,L1210 [21],100 mg
